According to ChEMBL document CHEMBL1148705, “Sponge-derived fijianolide polyketide class: further evaluation of their structural and cytotoxicity properties” (J Med Chem, 2007):
Active and inactive are the calls of the source. No cut-off for these calls is given here.

Legend:
[1] = tested on: L1210; assay: Cytotoxicity against mouse L1210 cells at 60 ug/disk by disk diffusion method; assay type: functional
In short: (§1)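 Disk diffusion soft agar colony formation assay using solid tumor lines (murine colon C38, human colon HCT-116, human lung H125), leukemia lines (murine L1210, human CEM) and normal CFU-GM cells. Results are inhibition zones in zone units. Differential cytotoxicity is the zone difference between solid tumor and leukemia cells (ΔSL) or normal cells (ΔSN).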

[2] = tested on: MC-38; assay: Cytotoxicity against mouse C38 cells at 60 ug/disk by disk diffusion method; assay type: functional; in short: as §1
[3] = Cytotoxicity against human H116 cells at 60 ug/disk by disk diffusion method; assay type: functional; in short: as §1
[4] = Cytotoxicity against human H125 cells at 60 ug/disk by disk diffusion method; assay type: functional; in short: as §1
[5] = tested on: HCT-116; assay: Increase in microtubule density in human HCT116 up to 50 uM; assay type: functional, cell-based
In short: (§2)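 Cell-based screen for disruption of interphase and mitotic microtubules, tested at concentrations up to 50 µM; scored for microtubule density, bundling, circular mitotic spindles, micronucleation and other nuclear changes.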

[6] = tested on: HCT-116; assay: Formation of circular mitotic spindles in human HCT116 up to 50 uM; assay type: functional, cell-based; in short: as §2
[7] = tested on: HCT-116; assay: Effect on micronucleation in human HCT116 up to 50 uM; assay type: functional, cell-based; in short: as §2
[8] = tested on: MDA-MB-435; assay: Cytotoxicity against human MDA-MB-435 cells after 48 hrs by SRB assay; conditions: MDA-MB-435, 48 h
[9] = tested on: HCT-116; assay: Cytotoxicity against human HCT116 cells after 72 hrs by trypan blue viable cell count; conditions: HCT-116, 72 h
[10] = tested on: L1210; assay: Cytotoxicity against mouse L1210 cells at 30 ug/disk by disk diffusion method; assay type: functional
In short: (§3)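 Soft agar colony formation assay with compound applied by disk diffusion; cell lines: murine L1210 leukemia and C38 colon, human HCT-116 colon, H-125 lung, CEM leukemia, normal hematopoietic CFU-GM. Differential cytotoxicity given as zone-unit differential between a solid tumor line and leukemia (ΔSL) or normal cells (ΔSN).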

[11] = tested on: MC-38; assay: Cytotoxicity against mouse C38 cells at 30 ug/disk by disk diffusion method; assay type: functional; in short: as §3
[12] = Cytotoxicity against human H116 cells at 30 ug/disk by disk diffusion method; assay type: functional; in short: as §3
[13] = Cytotoxicity against human H125 cells at 30 ug/disk by disk diffusion method; assay type: functional; in short: as §3
[14] = Cytotoxicity against human CFU-GM cells at 30 ug/disk by disk diffusion method; assay type: cell-based; in short: as §3
[15] = tested on: L1210; assay: Cytotoxicity against mouse L1210 cells at 40 ug/disk by disk diffusion method; assay type: functional; in short: as §3
[16] = tested on: MC-38; assay: Cytotoxicity against mouse C38 cells at 40 ug/disk by disk diffusion method; assay type: functional; in short: as §3
[17] = Cytotoxicity against human H116 cells at 40 ug/disk by disk diffusion method; assay type: functional; in short: as §3
[18] = Cytotoxicity against human H125 cells at 40 ug/disk by disk diffusion method; assay type: functional; in short: as §3

Structure (SMILES)	Activity [1]	Activity [2]	Activity [3]	Activity [4]	Activity [5]	Activity [6]	Activity [7]	IC50 [8]	IC50 [9]	Activity [10]	Activity [11]	Activity [12]	Activity [13]	Activity [14]	Activity [15]	Activity [16]	Activity [17]	Activity [18]
C=C1C[C@H](C)C[C@@H]2CC=C[C@@H](C/C=C\C(=O)O[C@H]3C[C@@H](O[C@H]3/C=C/[C@@H]3C[C@@]4(C)O[C@H]4[C@@H](O)O3)[C@@H](O)[C@@H](O)C1)O2 [FIJIANOLIDE F]	150 Zone units	0 Zone units	50 Zone units	100 Zone units	inactive	inactive	inactive	> 50 µM	> 50 µM	–	–	–	–	–	–	–	–	–
C=C1C[C@H](C)C[C@@H]2CC=C[C@@H](C/C=C\C(=O)O[C@H]([C@@H](O)/C=C/[C@@H]3C[C@@]4(C)O[C@H]4[C@@H](O)O3)C[C@@H]3O[C@H]3[C@@H](O)C1)O2 [FIJIANOLIDE G]	–	–	–	–	Active	Active	Active	9.2 µM	14.1 µM	150 Zone units	350 Zone units	200 Zone units	200 Zone units	100 Zone units	–	–	–	–
C=C1C[C@H](C)C[C@@H]2CC=C[C@@H](C/C=C\C(=O)O[C@H]3C[C@@H](O[C@H]3/C=C/[C@@H]3CC(C)=CC(OC)O3)[C@@H](O)[C@@H](O)C1)O2 (some centres not stated) [FIJIANOLIDE H]	–	–	–	–	inactive	inactive	inactive	> 50 µM	> 50 µM	–	–	–	–	–	0 Zone units	150 Zone units	0 Zone units	0 Zone units
C=C1C[C@H](C)C[C@@H]2CC=C[C@@H](C/C=C\C(=O)O[C@H]3C[C@@H](O[C@H]3/C=C/[C@@H]3CC(C)=CC(O)O3)[C@@H](O)[C@@H](O)C1)O2 (some centres not stated) [FIJIANOLIDE I]	–	–	–	–	inactive	inactive	inactive	> 50 µM	> 50 µM	0 Zone units	50 Zone units	0 Zone units	0 Zone units	–	–	–	–	–
